Screening data deposited in PubChem BioAssay by several laboratories.
OXTR agonist – human OXTR agonists, primary screen, fluorescence, CHO-OTR cells, Fluo-8 calcium; Oxytocin receptor (Homo sapiens), P30559; Fluo-8 calcium fluorescence; normalized: DMSO 0%, oxytocin 100%; activation, % at 3 µM; hit rate 0.32% among 320,000; AID 2435, 2010;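 active = activation above the mean of all tested compounds plus 3 SD, cutoff set per screening run, cut at about 20% in these data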;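 also: peak over basal fluorescence ratio from a 100 s FLIPR kinetic read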
Target sequence (P30559 whole entry, looked up): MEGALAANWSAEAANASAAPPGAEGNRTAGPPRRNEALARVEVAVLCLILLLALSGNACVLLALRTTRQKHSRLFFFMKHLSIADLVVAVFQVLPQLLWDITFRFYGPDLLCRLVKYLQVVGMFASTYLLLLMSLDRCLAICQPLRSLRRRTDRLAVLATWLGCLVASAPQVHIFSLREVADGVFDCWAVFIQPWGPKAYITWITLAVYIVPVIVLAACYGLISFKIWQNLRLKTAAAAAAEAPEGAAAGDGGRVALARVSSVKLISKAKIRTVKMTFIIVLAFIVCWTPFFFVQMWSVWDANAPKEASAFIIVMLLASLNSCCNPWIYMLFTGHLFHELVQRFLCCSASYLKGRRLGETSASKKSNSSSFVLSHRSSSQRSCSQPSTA
TRPML3 agonist – human TRPML3 channel agonists, primary screen, cell-based, HEK293 TRPML3-YFP, Fluo-8 calcium fluorescence, 3 µM | activation, % at 3 µM | hit rate 0.29% among 220,000 | 100% = the carbachol control signal | AID 1448, 2008;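 active = activation above its plate's cutoff, the mean activation of the plate's test wells plus 3 SD, cut at about 12% in these data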;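 also: 0% = DMSO only wells and 100% = carbachol wells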
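Test system – HEK293 line with stable expression of human TRPML3-YFP channel · Control set – carbachol 87 µM final as high control (100%), DMSO as low control (0%) · Signal – Fluo-8 calcium dye fluorescence, ex 470-495, em 515-575 nm · Incubation – 1-h 37 °C dye load, 5-s basal, 120-s post-compound reads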
TRPN1 ag – zebrafish TRPN1 channel agonists, primary screen, cell-based, HEK293, calcium fluorescence; transient receptor potential cation channel N1 (TRPN1/NompC), Danio rerio; AID 1424, 2008; activation, % at 3 µM; hit rate 0.18% among 220,000; HEK293 zebrafish TRPN1-YFP, Fluo-8 calcium fluorescence; 100% = response to 87 µM carbachol;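 active = activation above its plate's cutoff, the mean activation of test wells on that plate plus 3 SD, cut at about 19% in these data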;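 also: 0% = DMSO alone and 100% = 87 µM carbachol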
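System: zebrafish TRPN1-YFP in HEK293 cells / Dosing: 3 µM single point / Timing: dye loading 1 h at 37 °C, then 30 min room temperature / Signal: Fluo-8 calcium fluorescence, excitation 470-495 nm, emission 515-575 nm / Read-out basis: percent activation from peak over basal fluorescence ratio, control-normalized / Control set: high carbachol 87 µM, low DMSO alone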
OXTR potentiator – human OXTR potentiators, primary screen, fluorescence, CHO-OTR cells, Fluo-8 calcium; Fluo-8 calcium fluorescence, potentiator mode; 0% = oxytocin EC15, 100% = EC100; activation, % at 3 µM; hit rate 0.061% among 320,000;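 active = activation above that plate's cutoff, the mean activation of tested compounds plus 3 SD, cut at about 6.6% in these data, passing the limit was not always enough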;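 also: 100% uses oxytocin at 75 nM as the full agonist control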
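Material: CHO-OTR cells, human receptor; compound dosing: single dose, 3.0 µM nominal final compound concentration; schedule: 6 min compound pre-incubation at room temperature, 100 s kinetic read; measured by: kinetic Fluo-8 calcium fluorescence; read-out basis: % activation vs EC15 and EC100 oxytocin; controls: EC15 oxytocin alone as 0%, 75 nM oxytocin as 100%; replicates: singlicate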
V1R ag counter – agonists of human V1a receptor, primary screen, counter-screen for OXTR agonist project, fluorescence, CHO-V1R cells | Vasopressin V1a receptor (Homo sapiens), P37288 | AID 2797, 2010 | activation, % at 3 µM | Fluo-8 calcium fluorescence, agonist mode; 0% DMSO, 100% 3 nM vasopressin | hit rate 0.25% among 320,000;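 active = activation above the mean activation of all tested compounds plus 3 SD, per screening run, cut at about 20% in these data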;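 also: signal is peak over basal fluorescence ratio across a 100 second FLIPR read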
CRFR2-BP ag – agonists of CRF-BP/CRF-R2 complex, primary screen, cell-based, HEK293, calcium dye fluorescence, uHTS; calcium dye fluorescence (FLIPR); percent of saturating CRF peptide response; activation, % at 13.2 µM; hit rate 0.46% among 350,000; AID 588473, 2011;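 active = activation of at least 50%, plus an integration ratio under a set limit after plate pattern correction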;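 also: plate controls were neutral control wells without compound for no effect and CRF at EC100 for full effect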
* = called active by the depositor; / = no result given. Compounds with a hit are over-represented: about 0.85% of the library has one in this group of screens.

SMILES | OXTR agonist | TRPML3 agonist | TRPN1 ag | OXTR potentiator | V1R ag counter | CRFR2-BP ag
Cc1ccc(N=Nc2[nH]c3ccccc3c2O)cc1 | 32.3* | 0.7 | -0.1 | -9.0 | 22.4* | 1.1
OCC1(CCc2ccccc2)CCCN(CCCc2ccccc2)C1 (configuration not stated) | 2.0 | / | / | -5.8 | 1.9 | -1.1
CC(=O)C(Cc1ccccc1)NC(=O)COC(=O)c1cc(S(=O)(=O)N2CCOCC2)ccc1F (configuration not stated) | / | / | / | / | / | -0.5
COC(=O)c1sc(-c2ccc(Cl)cc2)cc1NC(=O)/C=C/C(=O)O | 21.8* | 0.4 | 1.6 | -17.4 | 15.4 | -0.4
Cc1cccc(NC(=O)c2ccccc2O)c1C | 6.6 | 1.0 | 2.5 | -10.0 | 5.5 | 20.6
CC(C)N1CCc2c(sc(NC(=S)NC(=O)c3ccccc3)c2C#N)C1 | 5.6 | 8.5 | 10.0 | -11.2 | 9.6 | 55.0*
Cc1ccc(O)c(C(=O)c2cc(C#N)c(=O)n(Cc3ccccc3)c2)c1 | 3.2 | -0.1 | -0.3 | -6.4 | 2.4 | 8.6
Cc1cc(=O)n2[nH]c(Nc3cccc(Cl)c3)nc2n1 | 0.3 | / | / | -0.6 | 0.5 | 116.1*
CCN(CC)c1ccc(/C=c2\sc3nnc(-c4ccccc4Cl)n3c2=O)cc1 | 7.3 | 2.3 | 1.4 | -8.0 | 13.4 | 112.5*
CC(C)CC(=O)NC(=S)Nc1ccc(S(=O)(=O)NC(C)(C)C)cc1 | 4.8 | 2.4 | 5.0 | -9.3 | 5.5 | -0.5
COC(=O)Cn1cc(/C=C/c2cc[n+](C)cc2)c2ccccc21 | 1.6 | / | / | -0.7 | 3.3 | 51.2*
CCC(=O)OCOc1ccc(/C=C2/CCC(CN(C)C)C2=O)cc1 (configuration not stated) | / | / | / | / | / | 2.0
Cc1ccc(C(=O)OCC(=O)NC2CCCCCC2)c(C)c1 | / | / | / | / | / | -2.2
CCNC(=S)N(CCc1ccc(S(N)(=O)=O)cc1)C1CC(=O)N(c2ccccc2)C1=O (configuration not stated) | 1.6 | 2.0 | 7.9 | -16.4 | 1.1 | 96.8*
CC1CN(C(=O)c2ccc(S(=O)(=O)Nc3cccc(C(F)(F)F)c3)cc2)CC(C)O1 (configuration not stated) | 25.8* | / | / | -21.1 | 21.4* | 14.7
COC(=O)c1sc(-c2ccc(Cl)cc2)cc1NC(=O)COCC(=O)O | 0.5 | 2.4 | 3.5 | -2.4 | 0.8 | -0.2
Cc1ccccc1C1=NC(C(F)(F)F)(C(F)(F)F)c2c(n(C)c(=O)n(C)c2=O)N1 | -1.1 | 0.5 | 0.3 | -3.8 | 0.3 | -1.4
COC(=O)c1sccc1NC(=O)Nc1cccc([N+](=O)[O-])c1 | -0.7 | / | / | -1.1 | 0.1 | -1.7
O=C(NNC(=S)NC(=O)c1ccccc1[N+](=O)[O-])c1ccccc1O | -0.3 | 1.1 | -2.2 | -0.6 | 1.4 | 0.0
Cc1cccc(-n2c(C)cc(/C=C3\C(=N)N4N=C(CC(C)C)SC4=NC3=O)c2C)c1 | -0.1 | 0.8 | 0.7 | -7.4 | 0.5 | 70.9*
COc1ccccc1CCNC(=O)CSc1ccc(-c2cccs2)nn1 | -0.3 | 20.1* | 32.7* | 1.3 | -0.7 | -5.9
CCCCCCNC(=O)O[C@H]1Cn2c(=O)ccc(=O)n2[C@@H]2CN(S(=O)(=O)c3ccc(C)cc3)C[C@]12O | / | / | / | / | / | 1.0
CC1CC(=Cc2ccc([N+](=O)[O-])cc2)C(=O)O1 (configuration not stated) | / | / | / | / | / | -2.7
CCN1CCN(c2nc3ccccn3c(=O)c2C=O)CC1 | 0.2 | / | / | -10.5 | 1.8 | 5.9
CC(C)N1CCc2c(sc(NC(=O)c3ccc(S(=O)(=O)N4CCOCC4)cc3)c2C#N)C1 | 1.6 | 0.8 | 3.6 | -2.1 | 1.4 | 131.1*
SMILES | OXTR agonist | TRPML3 agonist | TRPN1 ag | OXTR potentiator | V1R ag counter | CRFR2-BP ag
COc1ccc(N=C(N)SCc2ccccn2)cc1 | 4.2 | 5.6 | 6.3 | -4.7 | 3.9 | 61.9*
Cc1ccc(S(=O)(=O)N2CCC(=O)N(C(COCc3ccccc3)C(C)C)CC2)cc1 (configuration not stated) | -2.2 | 1.2 | 0.8 | -5.3 | -0.9 | -2.2
COC(=O)c1ccc(/C=C/c2c(-c3ccsc3)oc3ccc(N4CCOCC4)cc23)cc1 | 1.4 | / | / | -1.3 | 1.8 | -2.8
COC(=O)c1ccc2c(c1)C(C)(C)C(/C=C/c1ccccc1O)=[N+]2C | 16.9 | 8.6 | 9.3 | -9.2 | 15.0 | 53.1*
COc1ccc(/C=C2\SC(c3ccc(C)cc3)=NC2=O)cc1OC | 2.6 | 1.7 | 2.9 | -5.8 | 1.3 | 132.2*
Cc1ccc(C(=O)NC(=S)NNC(=O)c2ccccc2)cc1 | 82.3* | / | / | -23.1 | 88.8* | 121.5*
Oc1c(N=Nc2ccccn2)ccc2ccccc12 | 1.3 | -0.4 | -2.3 | -0.4 | -0.8 | 99.0*
COc1ccc(N2CCN(CC(=O)c3ccc(Cl)cc3)CC2)cc1 | -1.8 | / | / | -12.1 | 0.2 | -0.4
CSc1nnc(C)c(/C=C/Nc2ccc(F)cc2F)n1 | 0.8 | 1.1 | 0.4 | 0.0 | 2.0 | 1.1
O=C(NC(=S)NNC(=O)c1ccccc1O)c1ccc([N+](=O)[O-])cc1 | 7.2 | / | / | -11.9 | 11.2 | 50.2*
CC1(C)CC[C@]2(C(=O)n3ccnc3)CC[C@]3(C)[C@H](C(=O)C=C4[C@@]5(C)C=C(C#N)C(=O)C(C)(C)[C@@H]5CC[C@]43C)[C@@H]2C1 | / | / | / | / | / | 121.5*
Oc1[nH]c2ccccc2c1N=Nc1ccccn1 | / | / | / | / | / | -0.9
